SMILES strings stand for the structures.

Assay type in all cases: functional
Experiment [1] concerns Trypanosoma brucei. Description: Compound is evaluated for trypanocidal activity against Trypanosoma brucei, by exposing the parasites directly to compound prior to injection to mice at 10 E-6 M concentration in dark conditions. In short, it runs like this: (§1)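 T. brucei EATRO 110 was separated from blood on DEAE-cellulose and washed in Tris-saline-glucose (TSG). Parasites at 5×10^6/mL in TSG were gently rotated 10 min with drug at the final concentration, kept dark under a red safelight until injection. Swiss mice, five per group, received 5×10^5 parasites ip in 0.1 mL. Read-out was mean days survival ±SD over 30 days, against untreated-parasite controls.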

The test system of experiment [2] is Trypanosoma brucei. Description: Compound is evaluated for trypanocidal activity against Trypanosoma brucei, by exposing the parasites directly to compound prior to injection to mice at 10 E-4 M concentration in presence of light. In short, it runs like this: (§2)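 DEAE-purified T. brucei EATRO 110 at 5×10^6/mL in TSG was mixed with drug at the final concentration by gentle rotation for 10 min. Samples were light-activated for 10 min under a 30W fluorescent lamp 4 cm above. 5×10^5 treated parasites in 0.1 mL were injected ip into Swiss mice, five per group. Survival was scored daily for 30 days and reported as mean days ±SD, with untreated controls.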

Experiment [3] has as its system Trypanosoma brucei. Description: Compound is evaluated for trypanocidal activity against Trypanosoma brucei, by exposing the parasites directly to compound prior to injection to mice at 10 E-4 M concentration in dark conditions. The method in brief:
as §1

In experiment [4] the test system is Trypanosoma brucei. Description: Compound is evaluated for trypanocidal activity against Trypanosoma brucei, by exposing the parasites directly to compound prior to injection to mice at 10 E-5 M concentration (pre) in presence of light. The method in brief:
(§3)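 Compound was irradiated 1 h before contact with T. brucei EATRO 110 (5×10^6/mL in TSG, final drug concentration). After 10 min gentle rotation, the mixture was irradiated again for 10 min under a 30W fluorescent lamp at 4 cm. 5×10^5 parasites in 0.1 mL were given ip to five Swiss mice per group. Read-out was mean days survival ±SD over 30 days, with untreated controls.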

Experiment [5] has as its system Trypanosoma brucei. Description: Compound is evaluated for trypanocidal activity against Trypanosoma brucei, by exposing the parasites directly to compound prior to injection to mice at 10 E-5 M concentration in presence of light. In short, it runs like this:
as §2

Experiment [6] concerns Trypanosoma brucei. Description: Compound is evaluated for trypanocidal activity against Trypanosoma brucei, by exposing the parasites directly to compound prior to injection to mice at 10 E-6 M concentration in presence of light. In short, it runs like this: as §2
The test system of experiment [7] is Trypanosoma brucei. Nature of the experiment: Compound is evaluated for trypanocidal activity against Trypanosoma brucei, by exposing the parasites directly to compound prior to injection to mice at 10 E-5 M concentration in dark conditions. In short, it runs like this:
as §1

Experiment [8] has as its system Trypanosoma brucei. Nature of the experiment: Compound is evaluated for trypanocidal activity against Trypanosoma brucei, by exposing the parasites directly to compound prior to injection to mice at 10 E-5 M concentration (pre) in dark conditions. The method in brief:
(§4)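 Drug was preirradiated 1 h with visible light, then added at the final concentration to T. brucei EATRO 110 (5×10^6/mL in TSG) and rotated 10 min. The parasites were then kept dark with a red safelight. Swiss mice, five per group, were injected ip with 0.1 mL holding 5×10^5 parasites. Mean days survival ±SD was scored over 30 days against untreated-parasite controls.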

Experiment [9] has as its system Trypanosoma brucei. Nature of the experiment: Trypanocidal activity against Trypanosoma brucei, exposur of parasites to compound prior to injection into mice at 10 e-6 M concentration in presence of light. Details: unit: days. In short, it runs like this:
as §2

For experiment [10], the system named is Trypanosoma brucei. Nature of the experiment: Trypanocidal activity against Trypanosoma brucei, exposure of parasites to compound prior to injection into mice at 10 e-6 M concentration in dark conditions. The method in brief: as §1
The subject of experiment [11] is Trypanosoma brucei. Nature of the experiment: Compound is evaluated for trypanocidal activity against Trypanosoma brucei, by exposing the parasites directly to compound prior to injection to mice at 10 e-6 M concentration (pre) in presence of light. The method in brief: as §3
Experiment [12] relates to Trypanosoma brucei. Description: Trypanocidal activity against Trypanosoma brucei, exposure of parasites to compound prior to injection into mice at 10 e-5 M concentration in presence of light. Set-up: unit: days. The method in brief:
as §2

Experiment [13] has as its system Trypanosoma brucei. Nature of the experiment: Trypanocidal activity against Trypanosoma brucei, exposure of parasites to compound prior to injection into mice at 10 e-5 M concentration in dark conditions. In short, it runs like this:
as §1

In experiment [14] the test system is Trypanosoma brucei. Nature of the experiment: Compound is evaluated for trypanocidal activity against Trypanosoma brucei, by exposing the parasites directly to compound prior to injection to mice at 10 e-5 M concentration (pre) in dark conditions. The method in brief: as §4
The test system of experiment [15] is Trypanosoma brucei. Nature of the experiment: Trypanocidal activity against Trypanosoma brucei, exposure of parasites to compound prior to injection into mice at 10 e-4 M concentration in dark conditions. The method in brief: as §1
Experiment [16] concerns Trypanosoma brucei. Nature of the experiment: Trypanocidal activity against Trypanosoma brucei, exposure of parasites to compound prior to injection into mice at 10 e-4 M concentration in presence of light. Set-up: unit: days. The method in brief: as §2
In experiment [17] the test system is Trypanosoma brucei. Description: Compound is evaluated for trypanocidal activity against Trypanosoma brucei, by exposing the parasites directly to compound prior to injection to mice at 10 e-7 M concentration in presence of light. Set-up: unit: days. In short, it runs like this: as §2
The test system of experiment [18] is Trypanosoma brucei. Description: Compound is evaluated for trypanocidal activity against Trypanosoma brucei, by exposing the parasites directly to compound prior to injection to mice at 10 e-7 M concentration in dark conditions. Details: unit: days. The method in brief:
as §1

For experiment [19], the system named is Trypanosoma brucei. Description: Compound is evaluated for trypanocidal activity against Trypanosoma brucei, by exposing the parasites directly to compound prior to injection to mice at 10 e-5 M concentration (pre) in presence of light. The method in brief:
as §3

The test system of experiment [20] is Trypanosoma brucei. Description: Compound is evaluated for trypanocidal activity against Trypanosoma brucei, by exposing the parasites directly to compound prior to injection to mice at 10 e-6 M concentration (pre) in dark conditions. In short, it runs like this:
as §4

For experiment [21], the system named is Trypanosoma brucei. Description: Compound is evaluated for trypanocidal activity against Trypanosoma brucei, by exposing the parasites directly to compound prior to injection to mice at 10 e-5 M concentration in presence of light. The method in brief:
as §2

For experiment [22], the system named is Trypanosoma brucei. Description: Compound is evaluated for trypanocidal activity against Trypanosoma brucei, by exposing the parasites directly to compound prior to injection to mice at 10 e-7 M concentration in dark. In short, it runs like this: as §1
Experiment [23] relates to Trypanosoma brucei. Nature of the experiment: Compound is evaluated for trypanocidal activity against Trypanosoma brucei, by exposing the parasites directly to compound prior to injection to mice at 10 E-6 M concentration (pre) in presence of light. In short, it runs like this: as §3
For experiment [24], the system named is Trypanosoma brucei. Description: Compound is evaluated for trypanocidal activity against Trypanosoma brucei, by exposing the parasites directly to compound prior to injection to mice at 10 E-5 M concentration in presence of lightin. In short, it runs like this:
as §2

Experiment [25] has as its system Trypanosoma brucei. Description: Compound is evaluated for trypanocidal activity against Trypanosoma brucei, by exposing the parasites directly to compound prior to injection to mice at 10 E-7 M concentration in presence of light. In short, it runs like this:
as §2

The test system of experiment [26] is Trypanosoma brucei. Description: Compound is evaluated for trypanocidal activity against Trypanosoma brucei, by exposing the parasites directly to compound prior to injection to mice at 10 E-6 M concentration (pre) in dark conditions. The method in brief: as §4
In experiment [27] the test system is Trypanosoma brucei. Nature of the experiment: Compound is evaluated for trypanocidal activity against Trypanosoma brucei, by exposing the parasites directly to compound prior to injection to mice at 10 E-7 M concentration in dark conditions. In short, it runs like this: as §1

In the case of `Nc1ccc2cc3ccccc3nc2c1`, the Activity in [1] came out at 4.9; in experiment [2], 30; in [3], 6.9; in experiment [4], 30; in [5], 30; in experiment [6], 5.7. Moreover, the Activity turned out to be 6.6 in experiment [7] and 6.7 in experiment [8].
As for `[N-]=[N+]=Nc1ccc2cc3ccc(N)cc3nc2c1`, the Activity in experiment [9] is listed as 11.2; in [10], 4.6; in experiment [12], 12.7; in [13], 5.5; in experiment [14] it was 5.2; in experiment [16], 30. Also, the values for the Activity in experiment [17], in experiment [18] and in experiment [19] were 5.9, 5.7 and 5.2, respectively. Further, in experiment [11], the “Mean survival of mice (days)” value turned out to be 5.4. Besides, the “Mean survival time of infected mice (days)” value (from here on “Mean survival time”) in experiment [15] is listed as 8.3.
`C[n+]1c2ccccc2cc2ccc(N=[N+]=[N-])cc21.[Cl-]`: the Activity is 8.6 in [9]; 5.4 in experiment [10]; 30 in experiment [12]; 6.6 in experiment [13]; 4.4 in experiment [14]; 30 in experiment [16]. For the same molecule, the figures for the Activity in [19] and in experiment [20] were 5.8 and 4.7, respectively. In addition, in experiment [11], the “Mean survival of mice (days)” value worked out at 5. The “Mean survival time” value in [15] came to 30.
With `Nc1cccc2nc3ccccc3c(N)c12`, the Activity was determined as 5.4 in experiment [1]; 30 in experiment [2]; 30 in experiment [3]; 5.6 in experiment [5]; 4.6 in experiment [6]; 4.6 in experiment [7].
Regarding `C[n+]1c2ccccc2cc2ccc(N)cc21.[Cl-]`, the Activity in [9] was determined as 30; in experiment [10], 6.9; in experiment [13], 14.2; in experiment [21] it was 30; in experiment [17], 12.4; in [18] it was 4.6. The “Mean survival of mice (days)” value in experiment [11] is recorded as 15.5. For the same molecule, the “Mean survival time” value in experiment [15] is on record as 30.
With `N=C(N)c1ccc(/N=N/Nc2ccc(C(=N)N)cc2)cc1` [DIMINAZENE], the Activity in experiment [10] stood at 10.8; in experiment [13], 19.2; in [22], 5.
In the case of `Nc1ccc2cc3ccc(N)cc3nc2c1` [PROFLAVINE], the Activity in experiment [1] amounted to 5.5; in [23] it was 20.6; in experiment [2], 30; in experiment [3], 30; in [24], 30; in experiment [25], 8.1. Also, the Activity stood at 7.2 in experiment [26], 30 in [6], 6.3 in experiment [27] and 12 in experiment [7].

The record behind these values is ChEMBL document CHEMBL1122685, “Identification of an acridine photoaffinity probe for trypanocidal action” (1984).
